Changes are numbered by the printed parent chain.
Key:
[1] = biological target: T1, HO2tail(C265A)^R (human HO2 residues 213–288, disulfide-reduced) (Homo sapiens, UniProt P30519, C265A); experiment: Fe^3+-heme difference titration with HO2tail; format: binding; details: read-out: Kd (titrations); 6 μM HO2tail(C265A)^R; 50 mM Tris pH 8.0, 50 mM KCl, 20 °C, anaerobic
T1 sequence (P30519 213-288 C265A): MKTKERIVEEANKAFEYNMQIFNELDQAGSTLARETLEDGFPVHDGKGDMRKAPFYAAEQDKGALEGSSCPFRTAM

[2] = biological target: T2, HO2core (Homo sapiens, UniProt P30519); experiment: Fe^3+-heme on rate, anaerobic stopped flow, HO2core; format: binding
T2 sequence (P30519 1-248): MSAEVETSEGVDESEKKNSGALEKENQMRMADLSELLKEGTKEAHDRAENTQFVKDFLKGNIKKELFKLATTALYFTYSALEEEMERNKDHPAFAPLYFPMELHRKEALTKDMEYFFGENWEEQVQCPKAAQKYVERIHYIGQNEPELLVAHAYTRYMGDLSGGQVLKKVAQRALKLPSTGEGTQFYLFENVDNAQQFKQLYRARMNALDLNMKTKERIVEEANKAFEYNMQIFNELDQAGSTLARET
Outline: (§1)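 Apoprotein at various concentrations was mixed with Fe3+-heme in 50 mM Tris pH 8.0, 50 mM KCl by stopped-flow inside an anaerobic chamber, 1 cm path, 20 °C, 406 nm. Each kobs is the mean of 5–7 traces fit to a single exponential. Eq 1 fit of kobs versus apoprotein concentration gave k2/k1 and kcoord, with k′heme ≈ kcoord/(k2/k1). Kd is the myoglobin-assay off rate divided by k′heme.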

[3] = biological target: T3, HO2sol^R (Homo sapiens, UniProt P30519); experiment: Pyridine hemochrome assay of bound heme, HO2sol^R; format: binding; details: after 5-fold excess Fe^3+-heme and removal of unbound heme
T3 sequence (P30519 1-288): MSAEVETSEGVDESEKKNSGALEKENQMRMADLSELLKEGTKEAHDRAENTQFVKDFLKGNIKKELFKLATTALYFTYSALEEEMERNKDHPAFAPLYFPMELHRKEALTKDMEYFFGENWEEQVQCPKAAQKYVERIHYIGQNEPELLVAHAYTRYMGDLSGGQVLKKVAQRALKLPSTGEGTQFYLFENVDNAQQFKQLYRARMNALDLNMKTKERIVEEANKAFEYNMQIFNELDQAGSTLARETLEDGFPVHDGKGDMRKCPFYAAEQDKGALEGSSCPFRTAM
Outline: (§2)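 Protein was reduced with a 25-fold molar excess of TCEP for 1 h anaerobically, desalted into anaerobic 50 mM Tris pH 8.0, 50 mM KCl, then incubated 1 h with excess Fe3+-heme (5-fold molar excess in the general method). The heme stock contained 15% DMSO and 0.1 M NaOH, was filtered and quantified at 385 nm. Unbound heme was removed on a desalting column. Bound heme was measured by pyridine hemochrome (Δε556 28.32 mM−1 cm−1).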

[4] = tested on: HO2tail^R; experiment: Pyridine hemochrome assay of bound heme, HO2tail^R; format: binding, human; details: after 5-fold excess Fe^3+-heme and removal of unbound heme
Outline: as §2

[5] = biological target: T4, HO2tail(C282A)^R (human HO2 residues 213–288, disulfide-reduced) (Homo sapiens, UniProt P30519, C282A); experiment: Fe^3+-heme difference titration with HO2tail; format: binding; details: read-out: Kd (titrations); 10 μM HO2tail(C282A)^R; 50 mM Tris pH 8.0, 50 mM KCl, 20 °C, anaerobic
T4 sequence (P30519 213-288 C282A): T1 sequence (P30519 213-288 C265A) with A53C, C70A

[6] = tested on: HRI (heme-regulated eukaryotic initiation factor 2α kinase); details: cited from earlier work
[7] = tested on: HO2tail^R; experiment: Fe^3+-heme off rate, apo-H64Y/V68F-myoglobin assay, HO2tail^R; format: binding, human; details: double-exponential, 20 °C
Outline: (§3)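 Disulfide-reduced (TCEP) heme-loaded protein, freed of unbound heme, at 2 μM was mixed with 20 μM apo-H64Y/V68F-myoglobin in 50 mM Tris pH 8.0, 50 mM KCl. Apomyoglobin was prepared by methyl ethyl ketone extraction, dialysed against Tris pH 7.4 with 150 mM KCl, and quantified at 280 nm. Spectra were recorded over time at 20 °C, following the absorbance rise at 600 from heme scavenging.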

[8] = biological target: T5, HO2core (human HO2 residues 1–248) (Homo sapiens, UniProt P30519); experiment: Fe^3+-heme difference titration with HO2core; format: binding; details: read-out: Kd (titrations); 2 μM HO2core; 50 mM Tris pH 8.0, 50 mM KCl, 20 °C, anaerobic; quadratic fit
T5 sequence (P30519 1-248): T2 sequence (P30519 1-248)

[9] = biological target: T6, HO2tail(C282A)^R (Homo sapiens, UniProt P30519, C282A); experiment: Fe^3+-heme on rate, anaerobic stopped flow, HO2tail; format: binding
T6 sequence (P30519 213-288 C282A): T1 sequence (P30519 213-288 C265A) with A53C, C70A
Outline: as §1

[10] = tested on: HO2tail(C265A)^R; experiment: Pyridine hemochrome assay of bound heme, HO2tail; format: binding, human; details: after excess Fe^3+-heme and removal of unbound heme
Outline: as §2

[11] = biological target: T6, HO2tail(C282A)^R; experiment: Fe^3+-heme off rate, apo-H64Y/V68F-myoglobin assay, HO2tail; format: binding; details: 2 μM heme-bound protein, 20 μM apo-H64Y/V68F-myoglobin, 20 °C
Outline: as §3

[12] = biological target: T6, HO2tail(C282A)^R; experiment: Pyridine hemochrome assay of bound heme, HO2tail; format: binding; details: after excess Fe^3+-heme and removal of unbound heme
Outline: as §2

[13] = tested on: HO2tail(C265A/C282A)^R; experiment: Heme binding to HO2tail; parameters: species or system human; details: data not shown
[14] = tested on: HO2sol^R (human HO2 residues 1–288, disulfide-reduced); experiment: Fe^3+-heme off rate, apo-H64Y/V68F-myoglobin assay, HO2sol^R; format: binding; details: double-exponential, 20 °C
Outline: as §3

[15] = tested on: HO2 tail at Cys265; experiment: Calculated dissociation equilibrium constant, HO2 tail at Cys265; format: binding, human
[16] = biological target: T3, HO2sol^R; experiment: Fe^3+-heme on rate, anaerobic stopped flow, HO2sol^R; details: 406 nm, 20 °C, per observable binding site (two per monomer)
Outline: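 TCEP-reduced apoprotein at various concentrations was mixed with Fe3+-heme in anaerobic 50 mM Tris pH 8.0, 50 mM KCl by stopped-flow within an anaerobic chamber at 20 °C, monitored at 406 nm. Each kobs is an average of 5–7 traces fit to a single exponential. kobs was plotted against the concentration of observable binding sites and fit to eq 1; k′heme ≈ kcoord/(k2/k1).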

[17] = tested on: HO2tail(C265A)^R; experiment: Fe^3+-heme off rate, apo-H64Y/V68F-myoglobin assay, HO2tail; format: binding, human; details: 2 μM heme-bound protein, 20 μM apo-H64Y/V68F-myoglobin, 20 °C
Outline: as §3

[18] = fit of eq 1 to kobs vs apoprotein concentration
[19] = read-out: Kd (k-heme/k′heme), calculated from off and on rates

C=CC1=C(C)c2cc3[n-]c(cc4[n-]c(cc5nc(cc1n2)C(C)=C5C=C)c(C)c4CCC(=O)O)c(CCC(=O)O)c3C.[Fe+2] [Fe^3+-heme]
Kd [1]: 900 ± 300 nM | k′heme (apparent second-order rate constant, kcoord/(k2/k1)) ([2]; 406 nm, 20 °C, anaerobic): 6.4e+06 M⁻¹ s⁻¹ | k2/k1 [2, 18]: 14.1 ± 0.3 µM | kcoord [2, 18]: 91 ± 1 s⁻¹ | Kd [2, 19]: 0.2 nM | hemes bound per monomer of protein [3]: 2.1 ± 0.1 hemes per monomer of protein | hemes bound per monomer of protein [4]: 1.4 ± 0.3 hemes per monomer of protein | Kd [5]: 90 ± 30 nM | off rate [6]: 0.0015 s⁻¹ | k-heme (off rate), fast phase ([7]; fast phase, assigned to Cys282): 0.0086 ± 0.003 s⁻¹ | k-heme (off rate), slow phase ([7]; slow phase, assigned to Cys265): 0.0023 ± 0.0004 s⁻¹ | Kd [8]: 14 ± 4 nM | k′heme (apparent second-order rate constant, kcoord/(k2/k1)) ([9]; 406 nm, 20 °C, anaerobic): 7.6e+06 M⁻¹ s⁻¹ | k2/k1 [9, 18]: 14 ± 4 µM | kcoord [9, 18]: 110 ± 10 s⁻¹ | Kd [9, 19]: 0.3 nM | heme bound per monomer of protein [10]: 0.74 ± 0.03 heme per monomer of protein | k-heme (off rate) [11]: 0.0023 ± 0.0001 s⁻¹ | heme bound per monomer of protein [12]: 0.8 ± 0.2 heme per monomer of protein | Fe^3+-heme binding (in words) [13]: did not bind | k-heme (off rate), fast phase ([14]; fast phase, assigned to Cys265): 0.0031 ± 0.0002 s⁻¹ | k-heme (off rate), slow phase ([14]; slow phase, assigned to His45 at the core): 0.00054 ± 0.00006 s⁻¹ | difference in binding affinity between the sites (core His45 vs tail Cys265) ([15]; Fe^3+-heme difference titrations): ~ 6 fold | difference in binding affinity between the sites (core His45 vs tail Cys265) ([15]; kinetic experiments): 2–5 fold | k′heme (apparent second-order rate constant, kcoord/(k2/k1)) [16]: 6.9e+06 M⁻¹ s⁻¹ | k-heme (off rate) [17]: 0.0055 ± 0.0005 s⁻¹

Source: PMC4478078 (Biochemistry, 2015)
